Experimental data taken from the EternaBench riboswitch data.

Tested on: MS2 coat protein
Assay: apparent Kd, MS2 coat protein; higher = weaker binding; RNA-MaP array; FMN 200 µM where present
Procedure, shortened: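 Designs were transcribed by stalled E. coli RNA polymerase on Illumina sequencing-chip clusters. They were titrated with SNAP-549-labelled MS2 coat protein from 0.7 or 1.5 nM, doubling to 3 µM, without and then with constant ligand. Buffer: 100 mM Tris-HCl pH 7.5, 80 mM KCl, 4 mM MgCl2, BSA, DTT, yeast tRNA, Tween-20. Green signal was normalised to red-channel RNA signal and control-cluster median Fmax. Apparent Kd is the median of filtered per-cluster binding-curve fits.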

[1] = designed as: ON switch for flavin mononucleotide, no ligand
[2] = ligand present: flavin mononucleotide, designed as: ON switch for flavin mononucleotide
[3] = designed as: OFF switch for flavin mononucleotide, no ligand
[4] = ligand present: flavin mononucleotide, designed as: OFF switch for flavin mononucleotide

Sequence | apparent Kd [1] | apparent Kd [2] | apparent Kd [3] | apparent Kd [4]
GUGCCUUGGGAGAAGGUUAUUGGCAAAGCUAUUAAAGGAUAUUCAUACCGGAAACGGACAUGAGGAUCACCCAUGUGGCACAAA | 752 nM | 208 nM | – | –
UGUCGGAGCAGAGGAUAUUACAUGAGGAUCACCCAUGUAUGAAACAAUAGCUGGAAACAGCAAUGUAAGAAGGCUGCUCCGACA | – | – | 5.94 nM | 11.3 nM
UGGUACAUCGGAGGAUAUCAUGUGUAAACAUGAGGAUCACCCAUGUCGUACGAGAGUACGGAGAUUGAGAAGGCCGAUGUACCU | 88.7 nM | 16.5 nM | – | –
GGAUGAUUAAUAGGAUAUUAGUUGUAAAAUGUUUAAGAAGGAUUAAUGAUUUAAACGACCAGUUACAUGAGGAUCACCCAUGUU | 27.9 nM | 21.4 nM | – | –
GCAGGAUAAGUGAGGAUAUACCUCUGGAUACAGAGGUAGAAGGCACAUGAGGAUCACCCAUGUUACUCACCUGC | – | – | 11.9 nM | 33.8 nM
CGGUUAUAUCGAGGAUAUAAGUCUAGGACAUGAGGAUCACCCAUGUAUGUCUUAGAAGGCGAUAUAACCAGCCUGUUACAGGCA | 29.3 nM | 6.32 nM | – | –
UUCAGACAUGAGGAUCACCCAUGUGAGGAUAUGAUGCGAUCGUCGAAAGACGAUAGCAUCAGAAGGCACAUAUG | – | – | 167 nM | 315 nM
AUCGAACAUGAGGAUCACCCAUGUCAGUCGAACCAAGGAUAUGGGCAGGGUUCUCUUGCACCAGAAGGUGGCUAAA | 56.9 nM | 95.7 nM | – | –
UAUUACAGAUAAGGAUAUUGACAUGAGGAUCACCCAUGUAUUUGGGAAUGUUUACUGAAUUCUUACGAGAAGGUAUACGUACUU | – | – | 128 nM | 98.7 nM
UGUUAGUAGUGAGGAUAUACAUACACCUUACAUGAGGAUCACCCAUGUUUUAAGAUUGAUAGAUAGUAGAAGGCACAUGAUGAU | 59 nM | 23 nM | – | –
UUGUUACAUGAGGAUCACCCAUGUUGUUGUAGAUAAGGAUAUAUAGGAACGAGAGAAAUAAUAGAAGGUAUUAGAC | 31.7 nM | 27.2 nM | – | –
GGACAUUUACAGAAGGGCAAGUUGGAUCGCGGAUAACGCGAUCCGACUUGCAGGAUAUGUUGAACAUGAGGAUCACCCAUGUCU | 7.99 nM | 8.52 nM | – | –
UUUUACGUAGGAUAUACAUUUUUUUUAUUAUUUUCAUUAUUACAUGAGGAUCACCCAUGUAGAAGGACGAUUUU | – | – | 22.8 nM | 22 nM
CCCGUCAUCGAGAAGGCCUCAACAUGAGGAUCACCCAUGUUGUAAUAUGGGAGGAUAUCGAUGAUACAGCUACGUUUCGUACCC | 17.1 nM | 5.8 nM | – | –
UGACGGAGCUGAGGAUAUUACAUGAGGAUCACCCAUGUAAGUCUCCAGGAAACUGGAGACAAAUGUAAGAAGGCAGCUCCGUCA | – | – | 18.7 nM | 27.9 nM
AACCUAAAACAGAAGGCCAAAUACAUGAGGAUCACCCAUGUCGAAUCAUGGAGGAUAUGUUGUUAUUUACUCGCAGAUGAGUGC | 77.6 nM | 8.18 nM | – | –
AUCCAUUGAGAGAAGGGAGUACAUGAGGAUCACCCAUGUGGUCGUUCAUACUCAGGAUAUCUAACUGGGUUAGUGGCGCACGCC | – | – | 166 nM | 367 nM
AGUAAGAUGCAGAAGGUGUCAGCGAGAGCUGCGACAUGAGGAUCACCCAUGUACAAGUGAGUGUACAAGGAUAUGCAUCUUACA | 192 nM | 24 nM | – | –
AAAACAUGAGGAUCACCCAUGUAAAGAUCACUUAAUAGUUGUGAGGAUAUACGAUUUUAAAGCUAGUAGAAGGCACUGGGUACA | 28.1 nM | 36.1 nM | – | –
CCAUGUUAGCAGGAUAUGCUAUUAAUCUUUUAUGCAGAAGGGCUUACAUGAGGAUCACCCAUGUAUUAAGUCUU | – | – | 11.3 nM | 19.5 nM
GUGGUUGUCGUAGGAUAUGUAGGAUAUUCCUACAUGAGGAUCACCCAUGUUCGCAUGGAAGAAUGACAGAAGGACGAUGACCAU | 330 nM | 82.6 nM | – | –
AGGCAGGACCAGAAGGACAUGAGGAUCACCCAUGUAGGAUAUGGGCGUGGUUUAUGGGUACCUGGGAGAAUGACUGGGUUGUCA | 363 nM | 29.4 nM | – | –
AGUGUCAUUUAGAAGGCCUCAUGACAUGAGGAUCACCCAUGUUAUCAUGGGAGGAUAUGGAUGAUAUAGCUACGUUUCGUAGCA | 233 nM | 78.2 nM | – | –
AUCAGCUCGUCAGGAUAUACGUCACUGCGUCAGCAGUGUGUUAAGAUCACAUGAGGAUCACCCAUGUAGAAGGGACGAGCUGAU | – | – | 6.7 nM | 27.9 nM

Sequence | apparent Kd [1] | apparent Kd [2] | apparent Kd [3] | apparent Kd [4]
UGUAAGAUGCAGAAGGUGUUAGCUAGAGCUACGACAUGAGGAUCACCCAUGUACUAGAAACAGUACAAGGAUAUGCAUCUUACC | 19.6 nM | 6.43 nM | – | –
CGCUGCCACGCAGGAUAUGCAUUGGAUUCCAAUGCAGAAGGGCGAUUACAUGAGGAUCACCCAUGUGUCGGCAGUGAAGAAGAG | 590 nM | 44.8 nM | – | –
ACGCGAUGGGAGAAGGUACUUUAAAAUAUUUUCACAUGAGGAUCACCCAUGUAAGGAUAUCCCAUCGUUAAAUAUUAUACAGCA | – | – | 6.49 nM | 5.24 nM
CAGGUAGACUGAGGAUAUACACUAAACAGCUAGUCUAUCUAGCUGACCACAUGAGGAUCACCCAUGUAGAAGGCAGUCUGCCUG | – | – | 18.1 nM | 39.2 nM
GUCAACUCGUGAGGAUAUACAACACUGCUUCGGCAGUGUAUUAAGAUCACAUGAGGAUCACCCAUGUAGAAGGCACGAGCUGAU | – | – | 14.4 nM | 214 nM
UCGAGGUCAGGAUAUACAUGAGGAUCACCCAUGUUGAGAUAAGGUAGGAAAAGAGUAGGUAGAAGGGACGAGAG | – | – | 27.6 nM | 30.9 nM
GGAUUACAUGAGGAUCACCCAUGUGAGGAUAUCGAUGUCCAGUAAUACGUGCGGGACUCGAGAAGGCACUUGGA | – | – | 40.1 nM | 200 nM
GGCGGGCACACUGGCCGCUGAAGGAGAAGGCAGUGCACAUGAGGAUCACCCAUGUCGCGUGUGCCUGAGGAUAUCCGUAAAACG | – | – | 9.38 nM | 71.4 nM
AAUAACAGAGGAUAUACUAUUUUAUGUAUUUAUUAUUUUAAACAUGAGGAUCACCCAUGUAGAAGGCUGAAUAA | – | – | 19.8 nM | 20.7 nM
GCUGGGUAGGCAGGAUAUCCUCGCGCAAACACAUGAGGAUCACCCAUGUACACAAAACGUGAUAUGGAGAAGGGCCGACCCACA | 22.4 nM | 5.72 nM | – | –
CAAGGCGGUGAAGGAUAUACACGGGCGUUGCCAAACAUGAGGAUCACCCAUGUAGAAGGUCACCCUGAGAAGGCUUUAUGCCAU | – | – | 382 nM | 45.2 nM
CACCGUUAGCGAGGAUAUCGUACAUGAGGAUCACCCAUGUAAUAAAUGAGAAUUUCGGAUGUAUGCGAGAAGGCGCGAAUCGGC | – | – | 52.9 nM | 40.6 nM
CAUGUCCUCACAGGAUAUGCUGGACUUUGUCCAGCAGAAGGGUGUUAACAUGAGGAUCACCCAUGUGGACAUGAUAUAUUUAAU | 933 nM | 69.8 nM | – | –
ACCACGGGAGGAUAUACAUGAGGAUCACCCAUGUCAACUCCACGUGCCCACGUCCUCUGUAGAAGGCCCUACAU | – | – | 16 nM | 24.3 nM
GCGUGACAUGAGGAUCACCCAUGUGAGGAUAUCUGGAUAAUCUUUAUUUUAGAUAUCCAGAGAAGGCACAUGCU | – | – | 162 nM | 117 nM
CUUAUGUGAGGAUAUGUACAGAAAAAACUGGGUGUAACUGUACAGAAGGCACAUGAGGAUCACCCAUGUGUAUU | – | – | 98.5 nM | 34.1 nM
GCGUUGAACGAGAAGGCCAAUACAUGAGGAUCACCCAUGUUAAGUUGUUUUGGAGGAUAUCGAACGCAUUCAAUAUUGCAACGC | – | – | 6.65 nM | 5.84 nM
GGCAGCUCGUGAGGAUAUACAACACUGCUUCGGCAGUGUAUUAAGAUCACAUGAGGAUCACCCAUGUAGAAGGCACGAGCUGAU | – | – | 13.9 nM | 254 nM
CCGGAAAUGAAGGAUAUAGGUGUCGAUAGACUCCUAGAAGGUCAUACAUGAGGAUCACCCAUGUGUCCUACCGG | – | – | 15.7 nM | 32.6 nM
CCGUUACAUGAGGAUCACCCAUGUGAGGAUAUCGGGAUGACUGGCAGCGUGCGGGACUCGAGAAGGCACUGGGC | – | – | 46.1 nM | 41.5 nM
CACAACCAGGGAGGAUAUACAUGAGGAUCACCCAUGUUCGGCUCCCAUGCAGGAUGCCGUCCCGUGUAGAAGGCCCAGCGAUAG | – | – | 9.91 nM | 32.2 nM
AGUAUGCGGCAGGAUAUCCAUCCGCGGUGUGGUGGAGAAGGGCUGACAUGAGGAUCACCCAUGUGCGUCCUGUA | – | – | 23.6 nM | 37.9 nM
UUAGGUCGAAACAUGAGGAUCACCCAUGUGUUAUAAUUAAUAUAGGAUAUGUUUAUACUUUUUGGGCAGAAGGAUGAUAUUGCU | 21.2 nM | 17.9 nM | – | –
GGAUUUCCUGAGGAUAUUGCAUCACCUGAUUUAUAAGAAGGCAGAACAUGAGGAUCACCCAUGUGGGUAUUCGG | – | – | 27.6 nM | 37.4 nM
